Data as given in ChEMBL document CHEMBL1143981, “Exploring the potential of 3'-O-carboxy esters of thymidine as inhibitors of ribonuclease A and angiogenin” (Bioorg Med Chem, 2008).
Calls of active or inactive are those of the source. The rule behind the calls is not given here.

What was measured:
Ribonuclease pancreatic = assay: Activity at RNase A
Procedure, shortened: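 Spectrophotometric kinetics with 2',3'-cCMP substrate in oligo(vinylsulfonic acid)-free 0.1 M Mes–NaOH, pH 6.0, with 0.1 M NaCl. RNase A was at 10 µM. Substrate ranged 0.14–0.28 mM with inhibitor 0–6.7 µM, or 0.13–0.25 mM with inhibitor 0–62 µM, depending on compound. Inhibition constants came from initial velocities via Eadie–Hofstee plots (V vs V/[S]), using the slopes.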

[1] = Inhibition of RNase A by precipitation assay
Procedure, shortened: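 Yeast tRNA substrate (0.1 mg) in 0.1 M Tris–HCl, pH 7.5, with 5 mM EDTA and 10 µg HSA, 50 µl final. Enzyme (0.2 µM solution) was preincubated with inhibitor (225 µM solution) before addition. Reaction ran at 37 °C for 30 min. It was quenched with ice-cold 1.14 N perchloric acid containing 6 mM uranyl acetate, held on ice 30 min, then centrifuged at 4 °C.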

[2] = biological target: T1, Ribonuclease pancreatic (Homo sapiens) (UniProt P07998); assay: Inhibition of RNase A assessed as tRNA degradation by agarose-gel based assay
T1 sequence (whole entry): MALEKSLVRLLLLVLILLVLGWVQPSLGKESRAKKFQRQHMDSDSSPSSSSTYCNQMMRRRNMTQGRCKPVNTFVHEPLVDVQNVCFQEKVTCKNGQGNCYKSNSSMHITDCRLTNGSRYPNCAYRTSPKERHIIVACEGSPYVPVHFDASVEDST
Procedure, shortened: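 RNase A (0.66 µM solution) was preincubated 6 h with 1.5 mM inhibitor solution, 50 µl total. An aliquot was then mixed with yeast tRNA (5.0 mg/ml, freshly dissolved in RNase-free water) for 30 min. Samples ran on 1.1% agarose, and undegraded tRNA was visualized by ethidium bromide staining under UV.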

Row | Ki (Ribonuclease pancreatic) [µM] | IC50 [1] [µM] | Activity [2] | SMILES
1 | 103 | 312 | Active | Nc1ccn([C@@H]2O[C@H](CO)[C@@H](OP(=O)(O)O)[C@H]2O)c(=O)n1
2 | 95 | 341 | Active | Cc1cn([C@H]2C[C@H](OC(=O)c3ccccc3)[C@@H](CO)O2)c(=O)[nH]c1=O
3 | 13.2 | 167 | – | Cc1cn([C@H]2C[C@H](OP(=O)(O)O)[C@@H](CO)O2)c(=O)[nH]c1=O
4 | 42 | 197 | Active | CC(=O)O[C@H]1C[C@H](n2cc(C)c(=O)[nH]c2=O)O[C@@H]1CO
